Assay results taken from ChEMBL document CHEMBL1275285, “Synthesis, antimicrobial and anti-inflammatory activities of novel 5-(1-adamantyl)-1,3,4-thiadiazole derivatives” (2010).
≈ marks a conversion by molar mass, not a printed value. Calls of active or inactive are those of the source. No cut-off for these calls is given here.

System: Micrococcus luteus
Test: Antimicrobial activity against Micrococcus luteus IFO 3232 after 24 hrs
Format: functional
Conditions: not given
Summary of the method: (§1)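 MIC by two-fold serial dilution in wells, inoculated with microbial suspensions at 10^6 CFU/mL. Incubation was at 36 °C for 24 h (bacteria) or 48 h (C. albicans). MIC was the lowest concentration fully inhibiting visible growth, read by unaided eye.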

Molecule	MIC [µg/mL]
GENTAMICIN	2

Same assay, conditions: IFO 3232, 24 h

Molecule	MIC [µg/mL]
CC1(C)S[C@@H]2[C@H](NC(=O)[C@H](N)c3ccccc3)C(=O)N2[C@H]1C(=O)O [AMPICILLIN]	2 (≈ 5.72 µM)

System: Rattus norvegicus
Test: Antiinflammatory activity in Sprague-Dawley rat assessed as inhibition of carrageenan-induced paw edema at 40 mg/kg, ip administered 1 hrs before carrageenan challenge relative to untreated control
Format: functional
Conditions: route intraperitoneal

Molecule	inhibition in vivo at 40 mg/kg [%]
O=C(O)CCn1nc(C23CC4CC(CC(C4)C2)C3)sc1=S	36.8
CC(C(=O)O)n1nc(C23CC4CC(CC(C4)C2)C3)sc1=S (racemic)	65.2
S=c1sc(C23CC4CC(CC(C4)C2)C3)nn1Cc1ccccc1	0.92
CCN1CCN(Cn2nc(C34CC5CC(CC(C5)C3)C4)sc2=S)CC1	10.6
O=C(O)Cn1nc(C23CC4CC(CC(C4)C2)C3)sc1=S	32.7

System: Staphylococcus aureus
Test: Antimicrobial activity against Staphylococcus aureus IFO 3060 at 200 ug/8 mm disk after 24 hrs by agar disk diffusion method
Format: functional
Conditions: not given
Summary of the method: (§2)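 Agar disc diffusion on Mueller-Hinton agar: 8 mm filter paper discs moistened with compound in DMSO (200 per disc) placed on plates pre-inoculated with each organism; incubated at 37 °C; growth inhibition zone diameter read after 24 h for bacteria, 48 h for C. albicans.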

Molecule	GI [mm]	growth inhibition (GI)
O=C(O)CCn1nc(C23CC4CC(CC(C4)C2)C3)sc1=S	11	
CC(C(=O)O)n1nc(C23CC4CC(CC(C4)C2)C3)sc1=S (racemic)	18	
S=c1sc(C23CC4CC(CC(C4)C2)C3)nn1Cc1ccccc1		inactive
S=C(Nc1ccccc1)Nc1nnc(C23CC4CC(CC(C4)C2)C3)s1	13	
Fc1ccc(NC(=S)Nc2nnc(C34CC5CC(CC(C5)C3)C4)s2)cc1	14	
CCN1CCN(Cn2nc(C34CC5CC(CC(C5)C3)C4)sc2=S)CC1	12	
O=C(O)Cn1nc(C23CC4CC(CC(C4)C2)C3)sc1=S	18	

System: Pseudomonas aeruginosa
Test: Antimicrobial activity against Pseudomonas aeruginosa IFO 3448 at 100 ug/8 mm disk after 24 hrs by agar disk diffusion method
Format: functional
Conditions: not given
Summary of the method: (§3)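 Agar disc diffusion on Mueller-Hinton agar. Sterile 8 mm filter-paper discs were moistened with the agent dissolved in DMSO and placed on plates already inoculated with the organism. Plates were incubated at 37 °C, and growth-inhibition zone diameters were measured after 24 h.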

Molecule	GI
GENTAMICIN	19 mM
CC1(C)S[C@@H]2[C@H](NC(=O)[C@H](N)c3ccccc3)C(=O)N2[C@H]1C(=O)O [AMPICILLIN]	17 mm

System: Pseudomonas aeruginosa
Test: Antimicrobial activity against Pseudomonas aeruginosa IFO 3448 after 24 hrs
Format: functional
Conditions: not given
Summary of the method: (§4)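 MIC by two-fold serial dilution in wells inoculated with 10^6 CFU/mL of each organism; incubated at 36 °C for 24 h (bacteria); MIC taken as lowest concentration giving no visible growth by unaided eye.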

Molecule	MIC [µg/mL]
GENTAMICIN	1

Same assay, conditions: IFO 3448, 24 h

Molecule	MIC [µg/mL]
CC1(C)S[C@@H]2[C@H](NC(=O)[C@H](N)c3ccccc3)C(=O)N2[C@H]1C(=O)O [AMPICILLIN]	2 (≈ 5.72 µM)

System: Staphylococcus aureus
Test: Antimicrobial activity against Staphylococcus aureus IFO 3060 at 100 ug/8 mm disk after 24 hrs by agar disk diffusion method
Format: functional
Conditions: not given
Summary of the method: as §3

Molecule	GI
GENTAMICIN	26 mM
CC1(C)S[C@@H]2[C@H](NC(=O)[C@H](N)c3ccccc3)C(=O)N2[C@H]1C(=O)O [AMPICILLIN]	23 mm

System: Escherichia coli
Test: Antimicrobial activity against Escherichia coli IFO 3301 at 100 ug/8 mm disk after 24 hrs by agar disk diffusion method
Format: functional
Conditions: not given
Summary of the method: as §3

Molecule	GI
GENTAMICIN	20 mM
CC1(C)S[C@@H]2[C@H](NC(=O)[C@H](N)c3ccccc3)C(=O)N2[C@H]1C(=O)O [AMPICILLIN]	17 mm

System: Pseudomonas aeruginosa
Test: Antimicrobial activity against Pseudomonas aeruginosa IFO 3448 at 200 ug/8 mm disk after 24 hrs by agar disk diffusion method
Format: functional
Conditions: not given
Summary of the method: as §2

Molecule	growth inhibition (GI)
O=C(O)CCn1nc(C23CC4CC(CC(C4)C2)C3)sc1=S	inactive
CC(C(=O)O)n1nc(C23CC4CC(CC(C4)C2)C3)sc1=S (racemic)	inactive
S=c1sc(C23CC4CC(CC(C4)C2)C3)nn1Cc1ccccc1	inactive
S=C(Nc1ccccc1)Nc1nnc(C23CC4CC(CC(C4)C2)C3)s1	inactive
Fc1ccc(NC(=S)Nc2nnc(C34CC5CC(CC(C5)C3)C4)s2)cc1	inactive
CCN1CCN(Cn2nc(C34CC5CC(CC(C5)C3)C4)sc2=S)CC1	inactive
O=C(O)Cn1nc(C23CC4CC(CC(C4)C2)C3)sc1=S	inactive

System: Escherichia coli
Test: Antimicrobial activity against Escherichia coli IFO 3301 at 200 ug/8 mm disk after 24 hrs by agar disk diffusion method
Format: functional
Conditions: not given
Summary of the method: as §2

Molecule	growth inhibition (GI)
O=C(O)CCn1nc(C23CC4CC(CC(C4)C2)C3)sc1=S	inactive
CC(C(=O)O)n1nc(C23CC4CC(CC(C4)C2)C3)sc1=S (racemic)	inactive
S=c1sc(C23CC4CC(CC(C4)C2)C3)nn1Cc1ccccc1	inactive
S=C(Nc1ccccc1)Nc1nnc(C23CC4CC(CC(C4)C2)C3)s1	inactive
Fc1ccc(NC(=S)Nc2nnc(C34CC5CC(CC(C5)C3)C4)s2)cc1	inactive
CCN1CCN(Cn2nc(C34CC5CC(CC(C5)C3)C4)sc2=S)CC1	inactive
O=C(O)Cn1nc(C23CC4CC(CC(C4)C2)C3)sc1=S	inactive

System: Micrococcus luteus
Test: Antimicrobial activity against Micrococcus luteus IFO 3232 at 100 ug/8 mm disk after 24 hrs by agar disk diffusion method
Format: functional
Conditions: not given
Summary of the method: as §3

Molecule	GI
GENTAMICIN	18 mM
CC1(C)S[C@@H]2[C@H](NC(=O)[C@H](N)c3ccccc3)C(=O)N2[C@H]1C(=O)O [AMPICILLIN]	19 mm

System: Bacillus subtilis
Test: Antimicrobial activity against Bacillus subtilis IFO 3007 after 24 hrs
Format: functional
Conditions: not given
Summary of the method: as §4

Molecule	MIC [µg/mL]
GENTAMICIN	2

Same assay, conditions: IFO 3007, 24 h

Molecule	MIC [µg/mL]
CC(C(=O)O)n1nc(C23CC4CC(CC(C4)C2)C3)sc1=S (racemic)	4 (≈ 12.3 µM)
Fc1ccc(NC(=S)Nc2nnc(C34CC5CC(CC(C5)C3)C4)s2)cc1	4 (≈ 10.3 µM)
CC1(C)S[C@@H]2[C@H](NC(=O)[C@H](N)c3ccccc3)C(=O)N2[C@H]1C(=O)O [AMPICILLIN]	0.5 (≈ 1.43 µM)
O=C(O)Cn1nc(C23CC4CC(CC(C4)C2)C3)sc1=S	2 (≈ 6.44 µM)

System: Micrococcus luteus
Test: Antimicrobial activity against Micrococcus luteus IFO 3232 at 200 ug/8 mm disk after 24 hrs by agar disk diffusion method
Format: functional
Conditions: not given
Summary of the method: as §2

Molecule	growth inhibition (GI)	GI [mm]
O=C(O)CCn1nc(C23CC4CC(CC(C4)C2)C3)sc1=S	inactive	
CC(C(=O)O)n1nc(C23CC4CC(CC(C4)C2)C3)sc1=S (racemic)		13
S=c1sc(C23CC4CC(CC(C4)C2)C3)nn1Cc1ccccc1	inactive	
S=C(Nc1ccccc1)Nc1nnc(C23CC4CC(CC(C4)C2)C3)s1		15
Fc1ccc(NC(=S)Nc2nnc(C34CC5CC(CC(C5)C3)C4)s2)cc1		11
CCN1CCN(Cn2nc(C34CC5CC(CC(C5)C3)C4)sc2=S)CC1	inactive	
O=C(O)Cn1nc(C23CC4CC(CC(C4)C2)C3)sc1=S		16

System: Staphylococcus aureus
Test: Antimicrobial activity against Staphylococcus aureus IFO 3060 after 24 hrs
Format: functional
Conditions: not given
Summary of the method: as §1

Molecule	MIC [µg/mL]
GENTAMICIN	2

System: Bacillus subtilis
Test: Antimicrobial activity against Bacillus subtilis IFO 3007 at 100 ug/8 mm disk after 24 hrs by agar disk diffusion method
Format: functional
Conditions: not given
Summary of the method: as §3

Molecule	GI
GENTAMICIN	25 mM
CC1(C)S[C@@H]2[C@H](NC(=O)[C@H](N)c3ccccc3)C(=O)N2[C@H]1C(=O)O [AMPICILLIN]	21 mm

System: Candida albicans
Test: Antimicrobial activity against Candida albicans IFO 0583 at 200 ug/8 mm disk after 48 hrs by agar disk diffusion method
Format: functional
Conditions: not given
Summary of the method: as §2

Molecule	GI [mm]	growth inhibition (GI)
O=C(O)CCn1nc(C23CC4CC(CC(C4)C2)C3)sc1=S	11	
CC(C(=O)O)n1nc(C23CC4CC(CC(C4)C2)C3)sc1=S (racemic)		inactive
S=c1sc(C23CC4CC(CC(C4)C2)C3)nn1Cc1ccccc1		inactive
S=C(Nc1ccccc1)Nc1nnc(C23CC4CC(CC(C4)C2)C3)s1		inactive
Fc1ccc(NC(=S)Nc2nnc(C34CC5CC(CC(C5)C3)C4)s2)cc1		inactive
CCN1CCN(Cn2nc(C34CC5CC(CC(C5)C3)C4)sc2=S)CC1		inactive
O=C(O)Cn1nc(C23CC4CC(CC(C4)C2)C3)sc1=S	17	

System: Bacillus subtilis
Test: Antimicrobial activity against Bacillus subtilis IFO 3007 at 200 ug/8 mm disk after 24 hrs by agar disk diffusion method
Format: functional
Conditions: not given
Summary of the method: as §2

Molecule	GI [mm]	growth inhibition (GI)
O=C(O)CCn1nc(C23CC4CC(CC(C4)C2)C3)sc1=S	13	
CC(C(=O)O)n1nc(C23CC4CC(CC(C4)C2)C3)sc1=S (racemic)	20	
S=c1sc(C23CC4CC(CC(C4)C2)C3)nn1Cc1ccccc1		inactive
S=C(Nc1ccccc1)Nc1nnc(C23CC4CC(CC(C4)C2)C3)s1	14	
Fc1ccc(NC(=S)Nc2nnc(C34CC5CC(CC(C5)C3)C4)s2)cc1	19	
CCN1CCN(Cn2nc(C34CC5CC(CC(C5)C3)C4)sc2=S)CC1	13	
O=C(O)Cn1nc(C23CC4CC(CC(C4)C2)C3)sc1=S	22	

System: Rattus norvegicus
Test: Antiinflammatory activity in Sprague-Dawley rat assessed as inhibition of carrageenan-induced paw edema at 20 mg/kg, ip administered 1 hrs before carrageenan challenge relative to untreated control
Format: functional
Conditions: route intraperitoneal

Molecule	inhibition in vivo at 20 mg/kg [%]
O=C(O)CCn1nc(C23CC4CC(CC(C4)C2)C3)sc1=S	7.47
CC(C(=O)O)n1nc(C23CC4CC(CC(C4)C2)C3)sc1=S (racemic)	50.6
S=c1sc(C23CC4CC(CC(C4)C2)C3)nn1Cc1ccccc1	1.12
CCN1CCN(Cn2nc(C34CC5CC(CC(C5)C3)C4)sc2=S)CC1	11.3
O=C(O)Cn1nc(C23CC4CC(CC(C4)C2)C3)sc1=S	29.5
